In data set [1] the target is Human immunodeficiency virus type 1 protease (Human immunodeficiency virus 1, UniProt Q72874). In words: Inhibitory activity against HIV-1 protease. The procedure, abridged:
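HIV-1 protease Ki from cleavage of a fluorescent peptide substrate, products resolved by HPLC. Inhibitor was tested at four concentrations spanning 0.1–10 000 nM, the range chosen per inhibitor.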

In data set [2] the test system is Human immunodeficiency virus 1. In words: Inhibition of viral infection in HIV-1 (RF)-infected MT-2 cells with an oligonucleotide-based sandwich hybridization assay. Type of data set: functional, MT2. The procedure, abridged:
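Uninfected MT-2 cells were preincubated for 30 min with serial dilutions of compound, then infected with HIV-1 RF and cultured for 3 days at 37 °C, 5% CO2. Lysates were assayed for viral RNA by microtiter oligonucleotide sandwich hybridization.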

A short description of data set [3]: Bioavailability in rat. Type of data set: ADME, organism-based. As to conditions: in vivo. Put shortly: (§1)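 Rats (n = 4/group) were given an oral dose of 10 mg/kg in a propylene glycol / poly(ethylene glycol) 400 / water formulation. Cmax is the observed peak plasma concentration after the oral dose. F% is AUC(po)/AUC, with AUC taken from time zero to infinity and normalized for dose.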

A short description of data set [4]: Bioavailability as maximal plasma concentration in dogs. Type of data set: ADME, organism-based, Canis lupus familiaris. The settings on record: dog. The procedure, abridged:
(§2)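 Dogs received an oral dose of 10 mg/kg. Cmax is the observed peak plasma concentration after the oral dose. Oral bioavailability is the dose-normalized ratio AUC(po)/AUC, with the plasma concentration–time area taken from zero to infinity.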

Data set [5] in a line: (§3) Bioavailability as maximal plasma concentration in rats. Type of data set: ADME, organism-based. The settings on record: rat. Put shortly:
as §1

Data set [6] in a line: Bioavailability in dog. Type of data set: ADME, organism-based, Canis lupus familiaris. The settings on record: in vivo. Put shortly:
as §2

A short description of data set [7]: as §3. Type of data set: ADME, organism-based. As to conditions: rat. The procedure, abridged:
as §1
The source holds these as a separate data set.

Setting [8] is: Human immunodeficiency virus 1, MT2.

Structures are written as SMILES.

Experimental findings from ChEMBL document CHEMBL1129626, “Cyclic HIV protease inhibitors: synthesis, conformational analysis, P2/P2' structure-activity relationship, and molecular recognition of cyclic ureas” (J Med Chem, 1996) are described below.

In turn, `O=C1N(Cc2cccc(O)c2)[C@H](Cc2ccccc2)[C@H](O)[C@@H](O)[C@@H](Cc2ccccc2)N1Cc1cccc(O)c1` yielded a Ki in data set [1] of 0.00012 µM. Further, in data set [2] (setting [8]), the 90% effect level (IC90) was put at 0.054 µM. Besides, the bioavailability was found to be 30% in data set [3] and 16% in data set [6]. In addition, the figures for the Cmax in data set [4] and in data set [5] were 2 µM and 0.81 µM, respectively.
Molecule `C=CCN1C(=O)N(CC=C)[C@H](Cc2ccccc2)[C@H](O)[C@@H](O)[C@H]1Cc1ccccc1` yielded an inhibition constant Ki in data set [1] of 0.0052 µM. In data set [2] (setting [8]), this molecule returned an IC90 of 4.7 µM. This molecule also displayed a bioavailability in data set [3] of 49%. In data set [5], this molecule came in with a Cmax of 2.7 µM.
For `O=C1N(Cc2cccc(CO)c2)[C@H](Cc2ccccc2)[C@H](O)[C@@H](O)[C@@H](Cc2ccccc2)N1Cc1cccc(CO)c1`, in that order: 0.00014 µM, 0.038 µM, 18% and 0.83 µM.
In the case of `CC(C)=CCN1C(=O)N(CC=C(C)C)[C@H](Cc2ccccc2)[C@H](O)[C@@H](O)[C@H]1Cc1ccccc1`, in data set [2] (setting [8]), the IC90 turned out to be 0.87 µM. The molecule also yielded a Cmax in data set [5] of under 0.4 µM.
Consider `O=C1N(CC2CCCC2)[C@H](Cc2ccccc2)[C@H](O)[C@@H](O)[C@@H](Cc2ccccc2)N1CC1CCCC1`, for which the affinity in data set [1], expressed as Ki, was 0.0043 µM. In data set [2] (setting [8]), the 90% effect level (IC90) was put at 1.7 µM. In data set [5], this molecule yielded a Cmax of 0.2 µM.
`O=C1N(Cc2ccccc2)[C@H](Cc2ccccc2)[C@H](O)[C@@H](O)[C@@H](Cc2ccccc2)N1Cc1ccccc1` came in with a Ki in data set [1] of 0.003 µM. The same molecule came in with an IC90 in data set [2] (setting [8]) of 0.83 µM. Besides, the Cmax in data set [5] was determined as 1.3 µM.
For `O=C1N(Cc2cccc(Cl)c2)[C@H](Cc2ccccc2)[C@H](O)[C@@H](O)[C@@H](Cc2ccccc2)N1Cc1cccc(Cl)c1`, in that order: 0.00089 µM, 1.3 µM and 0.3 µM.
In turn, `O=C1N(Cc2ccc(O)cc2)[C@H](Cc2ccccc2)[C@H](O)[C@@H](O)[C@@H](Cc2ccccc2)N1Cc1ccc(O)cc1` showed a Ki in data set [1] of 0.00012 µM. It took 0.032 µM to reach the 90% level in data set [2] (setting [8]) (IC90). In data set [3], this molecule returned a bioavailability of 22%. In data set [5], this molecule yielded a Cmax of 0.39 µM.
With `O=C1N(Cc2cccc(O)c2)[C@H](Cc2ccccc2)[C@H](O)[C@@H](O)[C@@H](Cc2ccccc2)N1Cc1ccc2ccccc2c1`, affinity in data set [1] was put at a Ki of 0.00033 µM. In data set [2] (setting [8]), this molecule registered an IC90 of 0.145 µM. The peak concentration (Cmax) stood at 0.96 µM in data set [7], 2.7 µM in data set [4] and 0.96 µM in data set [5].
On to `O=C1N(CC2CC2)[C@H](Cc2ccccc2)[C@H](O)[C@@H](O)[C@@H](Cc2ccccc2)N1CC1CC1`, for which the 90% effect concentration (IC90) in data set [2] (setting [8]) amounted to 1.8 µM. For the same molecule, the bioavailability in data set [3] turned out to be 100%; in data set [6], 48%. Besides, the figures for the peak concentration (Cmax) in data set [4] and in data set [5] were 9.2 µM and 4.3 µM, respectively.
`O=C1N(Cc2ccc(F)cc2)[C@H](Cc2ccccc2)[C@H](O)[C@@H](O)[C@@H](Cc2ccccc2)N1Cc1ccc(F)cc1` had a Ki in data set [1] of 0.0014 µM. Besides, in data set [2] (setting [8]), the IC90 amounted to 0.6 µM. Moreover, the peak level in data set [5] (Cmax) was 1.6 µM.
In data set [2], `O=C1N(Cc2ccc(CO)cc2)[C@H](Cc2ccccc2)[C@H](O)[C@@H](O)[C@@H](Cc2ccccc2)N1Cc1ccc(CO)cc1` [DMP-323] yielded an IC90 of 0.057 µM. The bioavailability in data set [3] was 27%; in data set [6] it was 37%. Moreover, the results for the Cmax in data set [4] and in data set [5] were 2.8 µM and 0.78 µM, respectively.
